Measured values of several laboratories.
Compare with care: the assays were run in different laboratories.
Target: Inhibitor of nuclear factor kappa-B kinase subunit beta (IKBKB, Homo sapiens, UniProt O14920)
One construct used (O14920 1-756): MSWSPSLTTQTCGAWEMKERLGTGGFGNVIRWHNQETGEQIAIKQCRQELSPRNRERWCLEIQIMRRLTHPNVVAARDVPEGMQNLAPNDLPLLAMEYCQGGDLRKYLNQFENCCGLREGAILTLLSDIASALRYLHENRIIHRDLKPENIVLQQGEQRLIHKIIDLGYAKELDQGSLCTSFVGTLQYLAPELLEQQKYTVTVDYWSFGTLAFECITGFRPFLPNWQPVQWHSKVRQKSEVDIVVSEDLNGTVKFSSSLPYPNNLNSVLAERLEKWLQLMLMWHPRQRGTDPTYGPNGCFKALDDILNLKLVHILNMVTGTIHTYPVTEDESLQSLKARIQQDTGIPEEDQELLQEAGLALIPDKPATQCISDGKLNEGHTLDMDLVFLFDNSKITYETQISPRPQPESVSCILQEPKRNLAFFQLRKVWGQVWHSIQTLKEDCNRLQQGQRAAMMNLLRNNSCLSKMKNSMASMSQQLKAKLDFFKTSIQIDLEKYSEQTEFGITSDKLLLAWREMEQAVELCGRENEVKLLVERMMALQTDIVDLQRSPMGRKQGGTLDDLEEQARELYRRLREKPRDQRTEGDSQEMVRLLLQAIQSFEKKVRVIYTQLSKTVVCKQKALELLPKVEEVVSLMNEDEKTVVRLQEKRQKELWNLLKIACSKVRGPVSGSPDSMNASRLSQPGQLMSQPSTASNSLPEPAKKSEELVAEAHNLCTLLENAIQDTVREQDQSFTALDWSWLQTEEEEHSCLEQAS

SMILES	effect on	action	technique	concentration	quantity	value
CCCCC(=O)Nc1ccc(-c2ccc3ncn(CCC)c(=O)c3c2)cn1	binding	–	competition with immobilised ligand	0.5 µM	remaining binding	100%
C=CC(=O)N1CCC[C@@H](n2nc(-c3ccc(Oc4ccccc4)cc3)c3c(N)ncnc32)C1	enzyme activity	inhibitor	–	1 µM	inhibition	30%
CN1CCN(C(=O)c2ccc(NC(=O)Nc3ccc(N(C)c4ccnc(Nc5ccc(CS(C)(=O)=O)cc5)n4)cc3)cc2)CC1	binding	–	competition with immobilised ligand	1 µM	remaining binding	70%
N#Cc1ccc(NC(=O)Nc2ccccc2)cc1	cell-free assay	–	competition with immobilised ligand	25 µM	remaining binding	100%
CO[C@@H]1[C@H](N(C)C(=O)c2ccccc2)C[C@H]2O[C@]1(C)n1c3ccccc3c3c4c(c5c6ccccc6n2c5c31)C(=O)NC4	enzyme activity	inhibitor	–	1 µM	inhibition	13%
COc1ccc2oc(-c3ccc4nc(N)oc4c3)c/c(=N\c3ccccc3NC(=O)CCN)c2c1	binding	–	–	1 µM	remaining binding	102%
Cc1ccc(NC(=O)c2ccnc(C(F)(F)F)c2)cc1-c1cc(OCCO)nc(N2CCOCC2)c1	binding	–	competition with immobilised ligand	1 µM	remaining binding	97%
C#Cc1cnc(Nc2ccnc(CO)c2)nc1Nc1ccccc1S(C)(=O)=NC#N (centres unmarked)	cell-free assay	–	–	1 µM	remaining signal	97%
